Results as given in ChEMBL document CHEMBL1133624, “Benzothiadiazine dioxide dibenzyl derivatives as potent human cytomegalovirus inhibitors: synthesis and comparative molecular field analysis” (J Med Chem, 2000).

Experiments:
MRC5 = experiment: Concentration required to reduce MRC-5 cell growth by 50%; format: functional; details: Homo sapiens
Method in brief: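 MRC-5 fibroblasts seeded at 5 × 10³ cells/well, left to proliferate 24 h, then exposed to different concentrations of test compound (duplicate). After 3 days at 37 °C in 5% CO₂, cell number counted with a Coulter counter.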

Human betaherpesvirus 5 = experiment: Concentration required to reduce viral plaque formation by Human Cytomegalovirus (HCMV) (strain AD-169) in MRC-5 cells; format: functional, organism-based; details: Human betaherpesvirus 5, MRC5

Structure (SMILES): O=S1(=O)N=C(OCc2ccc(Cl)c(Cl)c2)c2ccccc2N1Cc1ccc(Cl)c(Cl)c1
- CC50 (MRC5): > 48 µM
- IC50 (Human betaherpesvirus 5): 48 µM

Structure (SMILES): O=S1(=O)N=C(OCc2ccccc2)c2ccccc2N1Cc1ccc(Cl)c(Cl)c1
- CC50 (MRC5): > 56 µM
- IC50 (Human betaherpesvirus 5): 26 µM

Structure (SMILES): O=C1c2ccccc2N(Cc2ccccc2-c2ccccc2)S(=O)(=O)N1Cc1ccccc1
- CC50 (MRC5): > 55 µM
- IC50 (Human betaherpesvirus 5): 44 µM

Structure (SMILES): O=C1c2ccccc2N(Cc2ccc(Cl)c(Cl)c2)S(=O)(=O)N1Cc1ccccc1
- CC50 (MRC5): > 56 µM
- IC50 (Human betaherpesvirus 5): 4 µM

Structure (SMILES): O=C1c2ccccc2N(Cc2ccc(C(F)(F)F)cc2)S(=O)(=O)N1Cc1ccccc1
- CC50 (MRC5): > 56 µM
- IC50 (Human betaherpesvirus 5): 3.3 µM

Structure (SMILES): O=C(CN1c2ccccc2C(=O)N(Cc2ccccc2)S1(=O)=O)c1ccccc1
- CC50 (MRC5): > 61 µM
- IC50 (Human betaherpesvirus 5): 24.6 µM

Structure (SMILES): O=C1c2ccccc2N(CC2CCCCC2)S(=O)(=O)N1Cc1ccccc1
- CC50 (MRC5): > 65 µM
- IC50 (Human betaherpesvirus 5): 15.6 µM

Structure (SMILES): CC(C)CN1c2ccccc2C(=O)N(Cc2ccccc2)S1(=O)=O
- CC50 (MRC5): 72 µM
- IC50 (Human betaherpesvirus 5): 14.5 µM

Structure (SMILES): O=C1c2ccccc2N(Cc2ccccc2)S(=O)(=O)N1Cc1ccccc1Cl
- CC50 (MRC5): > 60 µM
- IC50 (Human betaherpesvirus 5): 12 µM

Structure (SMILES): O=C1c2ccccc2N(Cc2ccc(Cl)cc2)S(=O)(=O)N1Cc1ccc(Cl)cc1
- CC50 (MRC5): > 56 µM
- IC50 (Human betaherpesvirus 5): 3.3 µM

Structure (SMILES): Nc1nc2c(ncn2COC(CO)CO)c(=O)[nH]1 [GANCICLOVIR]
- CC50 (MRC5): > 98 µM
- IC50 (Human betaherpesvirus 5): 5.9 µM

Structure (SMILES): O=C1c2ccccc2N(Cc2ccccc2Cl)S(=O)(=O)N1Cc1ccccc1
- CC50 (MRC5): > 60 µM
- IC50 (Human betaherpesvirus 5): 4.8 µM

Structure (SMILES): Cc1ccc(CN2c3ccccc3C(=O)N(Cc3ccccc3)S2(=O)=O)cc1
- CC50 (MRC5): > 63 µM
- IC50 (Human betaherpesvirus 5): 2.5 µM

Structure (SMILES): O=C1c2ccccc2N(Cc2cccc3ccccc23)S(=O)(=O)N1Cc1ccccc1
- CC50 (MRC5): > 58 µM
- IC50 (Human betaherpesvirus 5): 11.6 µM

Structure (SMILES): O=S1(=O)N=C(OCc2ccc(-c3ccccc3)cc2)c2ccccc2N1Cc1ccc(-c2ccccc2)cc1
- CC50 (MRC5): > 47 µM
- IC50 (Human betaherpesvirus 5): 47 µM

Structure (SMILES): O=C1c2ccccc2N(Cc2ccc(Cl)c(Cl)c2)S(=O)(=O)N1Cc1ccc(Cl)c(Cl)c1
- CC50 (MRC5): > 48 µM
- IC50 (Human betaherpesvirus 5): 15 µM

Structure (SMILES): O=C1c2ccccc2N(Cc2ccc(C(F)(F)F)cc2)S(=O)(=O)N1Cc1ccc(C(F)(F)F)cc1
- CC50 (MRC5): > 48 µM
- IC50 (Human betaherpesvirus 5): 15 µM

Structure (SMILES): COc1ccc(CCN2c3ccccc3C(=O)N(Cc3ccccc3)S2(=O)=O)cc1
- CC50 (MRC5): > 59 µM
- IC50 (Human betaherpesvirus 5): 4 µM

Structure (SMILES): O=C1c2ccccc2N(Cc2ccccc2)S(=O)(=O)N1Cc1ccccc1
- CC50 (MRC5): > 66 µM
- IC50 (Human betaherpesvirus 5): 5.3 µM

Structure (SMILES): O=C1c2ccccc2N(Cc2ccccc2Cl)S(=O)(=O)N1Cc1ccccc1Cl
- CC50 (MRC5): > 56 µM
- IC50 (Human betaherpesvirus 5): 33 µM

Structure (SMILES): O=C1c2ccccc2N(Cc2ccc(-c3ccccc3)cc2)S(=O)(=O)N1Cc1ccc(-c2ccccc2)cc1
- CC50 (MRC5): > 47 µM
- IC50 (Human betaherpesvirus 5): 47 µM

Structure (SMILES): O=C1c2ccccc2N(Cc2ccc([N+](=O)[O-])cc2)S(=O)(=O)N1Cc1ccc([N+](=O)[O-])cc1
- CC50 (MRC5): > 53 µM
- IC50 (Human betaherpesvirus 5): 53 µM

Structure (SMILES): O=S1(=O)N=C(OCc2ccccc2)c2ccccc2N1Cc1ccccc1
- CC50 (MRC5): > 66 µM
- IC50 (Human betaherpesvirus 5): 7.9 µM

Structure (SMILES): O=C1c2ccccc2N(Cc2ccc(Cl)cc2)S(=O)(=O)N1Cc1ccccc1
- CC50 (MRC5): > 60 µM
- IC50 (Human betaherpesvirus 5): 3.6 µM

Structure (SMILES): O=C1c2ccccc2N(Cc2ccc([N+](=O)[O-])cc2)S(=O)(=O)N1Cc1ccccc1
- CC50 (MRC5): > 59 µM
- IC50 (Human betaherpesvirus 5): 8 µM

Structure (SMILES): O=C1c2ccccc2N(Cc2cccnc2)S(=O)(=O)N1Cc1ccccc1
- CC50 (MRC5): 66 µM
- IC50 (Human betaherpesvirus 5): 13.1 µM

Structure (SMILES): O=C1c2ccccc2N(CCCc2ccccc2)S(=O)(=O)N1Cc1ccccc1
- CC50 (MRC5): > 57 µM
- IC50 (Human betaherpesvirus 5): 18.4 µM

Structure (SMILES): O=C1c2ccccc2N(Cc2cccc(Cl)c2)S(=O)(=O)N1Cc1ccccc1
- CC50 (MRC5): > 60 µM
- IC50 (Human betaherpesvirus 5): 3.6 µM

Structure (SMILES): N#Cc1ccc(CN2c3ccccc3C(OCc3ccccc3)=NS2(=O)=O)cc1
- CC50 (MRC5): > 62 µM
- IC50 (Human betaherpesvirus 5): 29 µM

Structure (SMILES): O=C1c2ccccc2N(CCc2ccccc2)S(=O)(=O)N1Cc1ccccc1
- CC50 (MRC5): > 64 µM
- IC50 (Human betaherpesvirus 5): 7.6 µM

Structure (SMILES): COc1ccc(CN2c3ccccc3C(OCc3ccccc3)=NS2(=O)=O)cc1
- CC50 (MRC5): > 61 µM
- IC50 (Human betaherpesvirus 5): 61 µM

Structure (SMILES): O=[N+]([O-])c1ccc(COC2=NS(=O)(=O)N(Cc3ccc([N+](=O)[O-])cc3)c3ccccc32)cc1
- CC50 (MRC5): > 53 µM
- IC50 (Human betaherpesvirus 5): 53 µM

Structure (SMILES): C#CCCN1c2ccccc2C(=O)N(Cc2ccccc2)S1(=O)=O
- CC50 (MRC5): 77 µM
- IC50 (Human betaherpesvirus 5): 76.6 µM

Structure (SMILES): COc1ccc(C(=O)CN2c3ccccc3C(=O)N(Cc3ccccc3)S2(=O)=O)cc1
- CC50 (MRC5): > 57 µM
- IC50 (Human betaherpesvirus 5): 3.2 µM

Structure (SMILES): O=S1(=O)N=C(OCc2ccc(C(F)(F)F)cc2)c2ccccc2N1Cc1ccc(C(F)(F)F)cc1
- CC50 (MRC5): > 48 µM
- IC50 (Human betaherpesvirus 5): 23 µM

Structure (SMILES): Cc1ccc(CN2c3ccccc3C(OCc3ccccc3)=NS2(=O)=O)cc1
- CC50 (MRC5): > 63 µM
- IC50 (Human betaherpesvirus 5): 10 µM

Structure (SMILES): N#Cc1ccc(CN2c3ccccc3C(=O)N(Cc3ccccc3)S2(=O)=O)cc1
- CC50 (MRC5): > 62 µM
- IC50 (Human betaherpesvirus 5): 8 µM

Structure (SMILES): Cc1ccc(C(=O)CN2c3ccccc3C(=O)N(Cc3ccccc3)S2(=O)=O)cc1
- CC50 (MRC5): > 59 µM
- IC50 (Human betaherpesvirus 5): 2.8 µM

Structure (SMILES): COc1ccc(CN2c3ccccc3C(=O)N(Cc3ccccc3)S2(=O)=O)cc1
- CC50 (MRC5): > 61 µM
- IC50 (Human betaherpesvirus 5): 7 µM

Structure (SMILES): COc1ccc(CN2C(=O)c3ccccc3N(Cc3ccc(OC)cc3)S2(=O)=O)cc1
- CC50 (MRC5): > 57 µM
- IC50 (Human betaherpesvirus 5): 57 µM

Structure (SMILES): O=C1c2ccccc2N(Cc2ccccc2)S(=O)(=O)N1Cc1ccc(Cl)cc1
- CC50 (MRC5): > 60 µM
- IC50 (Human betaherpesvirus 5): 6 µM
